Where two headings read alike, the source gives them in different places. One block for each compound: values may come before it.
How the values were obtained:
[1] = type: physicochemical; conditions: 1 mM complex, 25 mM Zn2+, 50 mM pH 6.0 MES buffer, 37 °C, 1.4T
[2] = type: physicochemical; conditions: from Kcomp determined using CDTA challenge
Method in brief: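 The conditional stability constant at pH 7.4 came from direct competition of the Mn complex with CDTA, with species monitored by LC-MS. The effective constant was derived from the competition constant Kcomp. pMn was calculated as -log[free Mn] with [M] = [L] = 10 μM.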

[3] = Dynamic MRI clearance kinetics in mice; type: in vivo, balb/C mouse; conditions: 60 μmol/kg i.v., monoexponential fit of nSNR vs time
T1 relaxivity = type: physicochemical; conditions: for Relaxivity r1 in pH 7.4 buffer: pH 7.4 Tris buffer
[4] = Mn2+ thermodynamic stability constants by pH-potentiometry; type: physicochemical
Method in brief: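 The ligand was titrated by pH-potentiometry in the presence of 1 equiv MnCl2 at 25 °C and I = 0.15 M NaCl. KML = [ML]/([M][L]) and KHML = [HML]/([ML][H]). Effective formation constants were derived at pH 7.4. pMn is -log[free Mn] when [M] = [L] = 10 μM.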

[5] = Protein bound fraction by ultra-filtration; type: in vitro ADME, bovine; conditions: 150-300 μM solution
[6] = Variable temperature 17O NMR: hydration state and water exchange; type: physicochemical; conditions: for ΔH^≠: water exchange; for kex^310: water exchange rate at 310 K
Method in brief: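 Transverse relaxivity of H217O was measured with the Mn complex present across a range of temperatures. The data were fitted to derive water exchange parameters, including kex at 310 K and ΔH, and the Mn-17O hyperfine coupling constant.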

[7] = Mn tissue content by ICP-MS 24h after injection in mice; type: in vivo, mouse
Method in brief: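 Mice (N=4) received test compound i.v. at 60 μmol/kg. Tissue Mn was measured by ICP-MS at 24 h and compared with endogenous Mn in naive mice (N=4). Results were expressed as nmol/g and as %ID/g. Elevation above baseline was tested at P<0.05.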

[8] = target: bovine serum albumin (BSA) (Bos taurus, UniProt P02769); test: Protein bound fraction by ultra-filtration; type: in vitro ADME; conditions: 150-300 μM solution
[9] = tested on: carotid artery thrombus (fibrin); test: MR imaging of carotid artery thrombosis in a rat model, 1.5T; type: in vivo
Method in brief: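 In a rat carotid artery thrombosis model, 3D T1-weighted gradient-echo MRI with arterial inflow suppression was run at 1.5T. Scans were taken before and immediately after injection of 10 μmol/kg probe (40 μmol/kg metal) and repeated over 1 h; N=4 per probe. Thrombus-to-muscle and contralateral vessel-to-muscle CNR were followed over time. Thrombosis was confirmed by H&E histology. Error bars are SEM.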

[10] = Mn blood pharmacokinetics and plasma speciation in rats; conditions: rat, HPLC-ICP-MS
[11] = Biodistribution in rats by ICP-MS; conditions: rat, in vivo
in vivo = conditions: rat
[12] = rat, in vivo
[13] = cited from earlier work
[14] = rat, plateau by 35 minutes post injection

bovine serum albumin (BSA), sequence (P02769 25-607): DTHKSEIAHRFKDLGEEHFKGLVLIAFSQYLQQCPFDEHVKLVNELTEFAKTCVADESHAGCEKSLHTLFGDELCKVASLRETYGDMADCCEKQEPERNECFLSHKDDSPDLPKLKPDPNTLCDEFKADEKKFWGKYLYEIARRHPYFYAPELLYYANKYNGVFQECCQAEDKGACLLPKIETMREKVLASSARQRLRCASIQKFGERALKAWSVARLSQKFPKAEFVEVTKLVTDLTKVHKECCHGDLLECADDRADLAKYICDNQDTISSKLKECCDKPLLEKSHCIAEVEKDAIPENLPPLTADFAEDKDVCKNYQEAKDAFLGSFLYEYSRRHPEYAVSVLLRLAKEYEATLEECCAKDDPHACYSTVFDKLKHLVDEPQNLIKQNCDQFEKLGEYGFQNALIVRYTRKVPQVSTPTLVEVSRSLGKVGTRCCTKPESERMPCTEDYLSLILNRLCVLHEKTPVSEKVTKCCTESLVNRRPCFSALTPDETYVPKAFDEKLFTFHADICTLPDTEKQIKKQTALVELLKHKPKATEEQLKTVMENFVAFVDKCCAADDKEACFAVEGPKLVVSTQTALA

logKpH 7.4 (effective formation constant at pH 7.4) [2]: 11.40 | Blood clearance t1/2 [3]: 7.8 ± 3.0 min | logKML ([4]; Mn(II) complex, pH-potentiometry, 25 °C, I = 0.15 M NaCl): 14.14 | logKpH 7.4 (effective formation constant at pH 7.4) ([4]; from potentiometric titration, 25 °C, 0.15 M NaCl): 11.34 | Stability relative to [Mn(DPDP)]^3- at pH 7.4 ([4]; pH 7.4): > 10^5 times | Fraction protein bound in plasma [5]: 1-5% | Hydration state (q) [6]: 1 | Mn-17O hyperfine coupling constant AO/ħ [6]: 2.87±0.080 ×10^7 rad/s | Elimination by 24h [7]: > 99% | Injected dose remaining in the body at 24 hours [7]: less than 1% | Mn remaining in liver and kidneys at 24h ([7]; 60 μmol/kg i.v., ICP-MS): < 0.05 %ID/g | Fraction protein bound in 4.5% w/v BSA solution [8]: 1-5%
SMILES: O.O=C([O-])CN(CC(=O)[O-])C1CCCCC1N(CC(=O)[O-])Cc1ccccn1.[Mn+2] (stereo not shown) [[Mn(PyC3A)(H2O)]^-]
Pseudo-first order rate constant of transmetallation [1]: 6.76±0.03 × 10^-4 s^-1 | Relaxivity r1 in 4.5% w/v BSA solution (T1 relaxivity; 1.4 T, 37 °C, per Mn): 3.4 mM⁻¹ s⁻¹ | Relaxivity r1 in bovine blood plasma (T1 relaxivity; 1.4 T, 37 °C, per Mn): 3.8 mM⁻¹ s⁻¹ | Relaxivity r1 in pH 7.4 buffer (T1 relaxivity; 1.4 T, 37 °C, per Mn): 2.1 mM^-1s^-1 | ΔH^≠ [6]: 37.2 kJ/mol | kex^310 [6]: 1.0±0.02 ×10^8 s^-1 | Mn levels in all other tissues at 24h vs naïve mice ([7]; 60 μmol/kg i.v., ICP-MS): not elevated above endogenous basal levels

SMILES: O.O=C([O-])CN(CC(=O)[O-])C1CCCCC1N(CC(=O)[O-])CC(=O)[O-].[Mn+2] (stereo not shown) [[Mn(CDTA)(H2O)]^2-]
Pseudo-first order rate constant of transmetallation [1]: 1.10±0.01 × 10^-3 s^-1

SMILES: CC[C@H](C)[C@H](NC(=O)[C@H](Cc1ccc(O)cc1)NC(=O)[C@@H]1CSSC[C@H](NC(=O)[C@@H](CCC(=O)O)NC(=O)[C@H](Cc2ccc(O)cc2)NC(=O)[C@H](CNC(=O)c2ccc(CN(CC(=O)O)C3CCCCC3N(CC(=O)O)CC(=O)O)nc2)NC(=O)c2ccc(CN(CC(=O)O)C3CCCCC3N(CC(=O)O)CC(=O)O)nc2)C(=O)N2C[C@H](O)C[C@H]2C(=O)N[C@@H](Cc2ccc(O)c(Cl)c2)C(=O)NCC(=O)N[C@@H](CC(C)C)C(=O)N1)C(=O)N[C@@H](CCC(N)=O)C(=O)NCc1ccc(CNC(=O)[C@H](CNC(=O)c2ccc(CN(CC(=O)O)C3CCCCC3N(CC(=O)O)CC(=O)O)nc2)NC(=O)c2ccc(CN(CC(=O)O)C3CCCCC3N(CC(=O)O)CC(=O)O)nc2)cc1 (stereo partly shown) [Mn-FBP]
Thrombus enhancement compared with EP-2104R ([9]; rat model of arterial thrombosis): equivalent thrombus enhancement | Increase of thrombus-to-muscle CNR post injection ([9]; rat, 10 μmol/kg probe): more than 5 fold | Peak CNR vs. muscle, contralateral vessel [9, 14]: 5.6±1.5 | Peak CNR vs. muscle, thrombus [9, 14]: 32.9±4.0 | Mn dechelation in blood plasma (Mn speciation) [10]: no evidence of Mn dechelation | Molecular relaxivity relative to per Mn values (T1 relaxivity): 4 fold | Relaxivity in human fibrinogen solution compared with buffer (T1 relaxivity; 1.4 T, 37 °C): unchanged | Relaxivity r1 in 4.5% w/v BSA solution (T1 relaxivity; 1.4 T, 37 °C, per Mn): 11.4 mM⁻¹ s⁻¹ | Relaxivity r1 in bovine blood plasma (T1 relaxivity; 1.4 T, 37 °C, per Mn): 10.7 mM⁻¹ s⁻¹ | Relaxivity r1 in human fibrin gel (T1 relaxivity; fibrinogen converted to fibrin gel, 1.4 T, 37 °C, per Mn): 13.5 mM⁻¹ s⁻¹ | Increase in relaxivity in the presence of fibrin (T1 relaxivity; human fibrin gel vs buffer): 60% | Relaxivity r1 in pH 7.4 buffer (T1 relaxivity; 1.4 T, 37 °C, per Mn): 8.5 mM^-1s^-1 | Per Mn relaxivity relative to [Mn(PyC3A)(H2O)]^- (T1 relaxivity; pH 7.4 buffer): 4 fold | Eliminated after 24 hr [11]: > 99% | Mn in muscle at 24h [11]: 0.02±0.02% of the injected dose per gram tissue | half-life (in vivo): 23.5 ± 13.4 min | Hydration state (q) [6]: 1 | Mn-17O hyperfine coupling constant AO/ħ [6]: 2.82±0.040 ×10^7 rad/s | Water exchange rate kex ([6]; 37 °C): 1.1e+08 s⁻¹ | ΔH^≠ [6]: 39.7 kJ/mol | kex^310 [6]: 1.1±0.04 ×10^8 s^-1 | Total Mn blood clearance t1/2 [12]: 22.6 ± 6.8 min

pH by which complexation is complete ([4]; 1 mM each Mn2+ and PyC3A, 0.15M NaCl, 25 °C): 4.5
SMILES: O=C(O)CN(CC(=O)O)C1CCCCC1N(CC(=O)O)Cc1ccccn1 (stereo not drawn) [PyC3A, N-picolyl-N,N′,N′-trans-1,2-cyclohexylenediaminetriacetate]

SMILES: O=C([O-])CN1CCN(CC(=O)[O-])CCN(CC(=O)[O-])CCN(CC(=O)[O-])CC1.[Gd+3] [Gd-DOTA]
Relaxivity in plasma [13]: 3.6 mM⁻¹ s⁻¹

SMILES: O=C([O-])CN(CCN(CC(=O)[O-])CC(=O)[O-])CCN(CC(=O)[O-])CC(=O)[O-].[Gd+3] [[Gd(DTPA)(H2O)]^2-]
Pseudo-first order rate constant of transmetallation [1]: 1.41±0.31 × 10^-2 s^-1 | Relaxivity in plasma [13]: 4.1 mM⁻¹ s⁻¹
